Measurements from PubChem BioAssay.
The source made the active and inactive calls.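 How the source made its calls, unless noted: active means viability at or below 10% of carrier control in both of two separate runs; inconclusive means viability at or below 10% in only one of the two runs; inactive means the rest.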

test: SK-BR-3 cell growth inhibitors, pilot screen, 24 h, human (AID 572); details: SK-BR-3 viability, CellTiter-Glo luminescence, at 10 µM, stronger effect = lower value;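 further: compound exposure lasted between 18 and 24 h rather than exactly 24 h; 100% = carrier-treated control wells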

Structure (SMILES)	viability
CCn1cnc2sc(C(=O)Nc3ccc4c(c3)OCO4)c(C)c2c1=O	107% (inactive)
CC1CC(C)CN(CC(=O)Nc2ccc(S(N)(=O)=O)cc2)C1 (stereo not given)	96% (inactive)
Cc1ccc(S(=O)(=O)N2CCN(C(=O)CSC3CCCC3)CC2)c(C)c1	74% (inactive)
COc1ccc(C(=O)Nc2nc(C)c(C(=O)N(C)C)s2)cc1OC	70% (inactive)
C=CCOC(=O)CC(NC(=O)c1ccccc1)c1ccccc1 (stereo not given)	110% (inactive)
Cc1nc(Sc2cccn2C)c(C(F)(F)F)c(=O)[nH]1	105% (inactive)
O=C(OCC(=O)c1ccccc1Br)c1ccccn1	142% (inactive)
CCCCSc1nnc([C@H](C)NC(=O)OC(C)(C)C)o1	97% (inactive)
CCOc1ccccc1C1N(c2ccc(F)cc2)C(=O)C2CCCN21 (stereo not given)	109% (inactive)
CCOc1ncccc1C(=O)Nc1ccc(Cl)cc1	92% (inactive)
O=C(CSc1nc(N2CCCCC2)nc(N2CCCCC2)n1)Nc1nccs1	123% (inactive)
O=C(Nc1ncnc2sc3c(c12)CCC3)c1ccco1	81% (inactive)
CCc1nnc(SCc2cn3c(C)cc(C)nc3n2)n1N	96% (inactive)
O=C(c1ccco1)N1CCN(c2nc(C(F)(F)F)nc3c2nnn3Cc2ccccc2)CC1	133% (inactive)
O=C(CSc1nnc(-c2ccccc2)o1)NC1CCCCC1	75% (inactive)
Cn1c(Cl)cnc1C1CC(=O)c2cc(Cl)ccc2O1 (stereo not given)	112% (inactive)
C1COC(NC(C2CC2)C2CC2)=N1	94% (inactive)
COc1ccc(C2/C(=C(/O)c3ccccc3)C(=O)C(=O)N2c2ncccn2)cc1OC (stereo not given)	105% (inactive)
CC(=O)SCC(=O)N=c1sc2cc(F)ccc2n1C	90.5% (inactive)
O=c1c2ccccc2[nH]c(=S)n1CCN1CCC(=C(c2ccc(F)cc2)c2ccc(F)cc2)CC1	113% (inactive)

Structure (SMILES)	viability
CCn1c(SCC(N)=O)nnc1-c1ccc(S(=O)(=O)N2CCN(C)CC2)cc1	97% (inactive)
CCc1ccccc1N1C(=O)C2CC(C)=C(C)CC2C1=O (stereo not given)	89% (inactive)
CC(NC(=O)NC12CC3CC(CC(C3)C1)C2)C1CCCO1 (stereo not given)	80% (inactive)
Cc1ccc(Nc2nc(N)nc(CN3CCN(Cc4ccc5c(c4)OCO5)CC3)n2)cc1	93% (inactive)
Cc1cc(N2CCN(C3CCCC3)CC2)n2c(nc3ccccc32)c1C#N	78% (inactive)
CC(C)OC(=O)c1cc(NC(=O)C2C3CCC(O3)C2C(=O)O)cc(C(=O)OC(C)C)c1 (stereo not given)	106% (inactive)
Cc1cc(NC(=O)CSc2nc(C3CC3)nc3sc4c(c23)CCC(C)C4)no1 (stereo not given)	90% (inactive)
O=C(CSc1nc(-c2ccco2)cc(C(F)(F)F)n1)N1CCCc2ccccc21	109% (inactive)
O=C(CN1C(=O)CC(c2ccco2)Sc2ccccc21)Nc1ccc2c(c1)OCCO2 (stereo not given)	130% (inactive)
COc1cccc2c(=O)cc(C)n(CC(=O)Nc3ccc(C)c(C)c3)c12	105% (inactive)
Cc1cc(NC(=O)C(C)(C)C)no1	82% (inactive)
c1coc(CN2CN=C(Nc3nc4ccccc4s3)NC2)c1	91% (inactive)
NNC(=O)c1ccncc1	108% (inactive)
O=C(CCCCn1c(=O)c2ccccc2n(Cc2ccc(Cl)cc2)c1=O)NCc1ccco1	100% (inactive)
Fc1cccc(NCc2cn3ccccc3n2)c1	81% (inactive)
Cc1oncc1C(=O)Nc1ccc(C(F)(F)F)cc1	87% (inactive)
COC(=O)Cc1cc(=O)n(-c2ccccc2)[nH]1	95% (inactive)
Cc1ccc(-c2nn[nH]n2)cc1	109% (inactive)
Cc1cc(C)n2nc[n+](C)c2n1	88% (inactive)
CCCC1(C(=O)OC)NC(c2cc(OC)c(OC)c(OC)c2)C2C(=O)N(CC)C(=O)C21 (stereo not given)	67% (inactive)

test: HUVEC growth inhibition – cell-based, human, primary screen (AID 575;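 active means viability at or below 30% in both replicate assays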;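 further: 100% = median of untreated cell wells with 0.1% DMSO on each plate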); details: HUVEC proliferation, CellTiter-Glo luminescence, 72 h; at 10 µM; stronger effect = lower value
In short: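 Test system: primary human umbilical vein endothelial cells; medium: endothelial basal medium with 2% FBS plus growth supplements; dosing: 10 µM compound only; times: 72 h treatment at 37 °C; signal: CTG luminescence; read-out: % viability relative to median vehicle-well signal on each plate; control set: vehicle and MePR control wells; plate: 384-well, collagen-coated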

Structure (SMILES)	viability
CCn1cnc2sc(C(=O)Nc3ccc4c(c3)OCO4)c(C)c2c1=O	96.2% (inactive)
CC1CC(C)CN(CC(=O)Nc2ccc(S(N)(=O)=O)cc2)C1 (stereo not given)	96.9% (inactive)
Cc1ccc(S(=O)(=O)N2CCN(C(=O)CSC3CCCC3)CC2)c(C)c1	87.4% (inactive)
COc1ccc(C(=O)Nc2nc(C)c(C(=O)N(C)C)s2)cc1OC	91% (inactive)
C=CCOC(=O)CC(NC(=O)c1ccccc1)c1ccccc1 (stereo not given)	108% (inactive)
Cc1nc(Sc2cccn2C)c(C(F)(F)F)c(=O)[nH]1	102% (inactive)
O=C(OCC(=O)c1ccccc1Br)c1ccccn1	89.8% (inactive)
CCCCSc1nnc([C@H](C)NC(=O)OC(C)(C)C)o1	102% (inactive)
CCOc1ccccc1C1N(c2ccc(F)cc2)C(=O)C2CCCN21 (stereo not given)	111% (inactive)
CCOc1ncccc1C(=O)Nc1ccc(Cl)cc1	91.4% (inactive)
O=C(CSc1nc(N2CCCCC2)nc(N2CCCCC2)n1)Nc1nccs1	85.4% (inactive)
O=C(Nc1ncnc2sc3c(c12)CCC3)c1ccco1	94% (inactive)
CCc1nnc(SCc2cn3c(C)cc(C)nc3n2)n1N	96.5% (inactive)
O=C(c1ccco1)N1CCN(c2nc(C(F)(F)F)nc3c2nnn3Cc2ccccc2)CC1	69.2% (inactive)
O=C(CSc1nnc(-c2ccccc2)o1)NC1CCCCC1	105% (inactive)
Cn1c(Cl)cnc1C1CC(=O)c2cc(Cl)ccc2O1 (stereo not given)	15.5% (active)
C1COC(NC(C2CC2)C2CC2)=N1	77.3% (inactive)
COc1ccc(C2/C(=C(/O)c3ccccc3)C(=O)C(=O)N2c2ncccn2)cc1OC (stereo not given)	101% (inactive)
CC(=O)SCC(=O)N=c1sc2cc(F)ccc2n1C	75.5% (inactive)
O=c1c2ccccc2[nH]c(=S)n1CCN1CCC(=C(c2ccc(F)cc2)c2ccc(F)cc2)CC1	18.2% (active)

Structure (SMILES)	viability
CCn1c(SCC(N)=O)nnc1-c1ccc(S(=O)(=O)N2CCN(C)CC2)cc1	105% (inactive)
CCc1ccccc1N1C(=O)C2CC(C)=C(C)CC2C1=O (stereo not given)	104% (inactive)
CC(NC(=O)NC12CC3CC(CC(C3)C1)C2)C1CCCO1 (stereo not given)	103% (inactive)
Cc1ccc(Nc2nc(N)nc(CN3CCN(Cc4ccc5c(c4)OCO5)CC3)n2)cc1	106% (inactive)
Cc1cc(N2CCN(C3CCCC3)CC2)n2c(nc3ccccc32)c1C#N	96.8% (inactive)
CC(C)OC(=O)c1cc(NC(=O)C2C3CCC(O3)C2C(=O)O)cc(C(=O)OC(C)C)c1 (stereo not given)	88.1% (inactive)
Cc1cc(NC(=O)CSc2nc(C3CC3)nc3sc4c(c23)CCC(C)C4)no1 (stereo not given)	108% (inactive)
O=C(CSc1nc(-c2ccco2)cc(C(F)(F)F)n1)N1CCCc2ccccc21	72.5% (inactive)
O=C(CN1C(=O)CC(c2ccco2)Sc2ccccc21)Nc1ccc2c(c1)OCCO2 (stereo not given)	99% (inactive)
COc1cccc2c(=O)cc(C)n(CC(=O)Nc3ccc(C)c(C)c3)c12	84.5% (inactive)
Cc1cc(NC(=O)C(C)(C)C)no1	92.7% (inactive)
c1coc(CN2CN=C(Nc3nc4ccccc4s3)NC2)c1	115% (inactive)
NNC(=O)c1ccncc1	101% (inactive)
O=C(CCCCn1c(=O)c2ccccc2n(Cc2ccc(Cl)cc2)c1=O)NCc1ccco1	38.6% (inactive)
Fc1cccc(NCc2cn3ccccc3n2)c1	105% (inactive)
Cc1oncc1C(=O)Nc1ccc(C(F)(F)F)cc1	69.8% (inactive)
COC(=O)Cc1cc(=O)n(-c2ccccc2)[nH]1	91.2% (inactive)
Cc1ccc(-c2nn[nH]n2)cc1	112% (inactive)
Cc1cc(C)n2nc[n+](C)c2n1	106% (inactive)
CCCC1(C(=O)OC)NC(c2cc(OC)c(OC)c(OC)c2)C2C(=O)N(CC)C(=O)C21 (stereo not given)	98.3% (inactive)
